Source: ChEMBL document CHEMBL1138152, “Design and synthesis of novel hydrazide-linked bifunctional peptides as delta/mu opioid receptor agonists and CCK-1/CCK-2 receptor antagonists” (J Med Chem, 2006)
pIC50: −log10 of the molar value.

Legend:
[1] = target: Delta-type opioid receptor (Mus musculus, UniProt P32300); test: Agonist activity at delta opioid receptor by inhibition of muscle contraction in electrically stimulated isolated mouse vas deferens; assay type: functional, tissue-based
Summary of the method: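 Male ICR mouse vasa deferentia in 20-mL baths, 0.5 g tension, oxygenated Mg-free Krebs at 37 °C; field stimulation 0.1 Hz, 2.0 ms single pulses, supramaximal voltage. Tissue integrity checked with DPDPE (10 nM). Compound added cumulatively until maximal inhibition. Inhibition taken as mean contraction height for 1 min before dosing versus height 3 min after. IC50 from Hill-equation fit by nonlinear least squares.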

Mu-type opioid receptor = Mu-type opioid receptor (Cavia porcellus, UniProt P97266); test: Agonist activity at mu opioid receptor by inhibition of muscle contraction in electrically stimulated isolated guinea pig ileum; assay type: functional, tissue-based
Summary of the method: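 Longitudinal muscle–myenteric plexus strips from male Hartley guinea pig ileum, 1 g tension, oxygenated Krebs at 37 °C, 15 min equilibration. Stimulated at 0.1 Hz, 0.4 ms, supramaximal voltage. Integrity checked with PL-017 (10 nM). Compound added until maximal inhibition. Inhibition taken as contraction height 1 min before versus 3 min after dosing. IC50 from Hill-equation fit.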

[2] = target: T1, Cholecystokinin receptor (Homo sapiens) (UniProt P32239+P32238); test: Antagonist activity at CCK receptor by inhibition of CCK8-induced muscle contraction in unstimulated GPI/LMMP; assay type: functional; conditions: Cavia porcellus; target entry is the homologue from another species
Summary of the method: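 Male Hartley guinea pig ileum LMMP strips, 1 g tension, oxygenated Krebs bicarbonate buffer, 37 °C; 67 mM KCl sets maximal contractility. Initial noncumulative CCK-8 dose-response curve built. Test compound added without electrical stimulation; 3 min later the CCK-8 curve was rebuilt at an antagonist dose giving about a 3-fold rightward shift. Ke is the antagonist concentration halving CCK-8 activity.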

[3] = target: T1, Cholecystokinin receptor (Homo sapiens); test: Agonist activity at CCK receptor of guinea pig ileum at 300 nM; assay type: functional, tissue-based; conditions: Cavia porcellus, target entry is the homologue from another species
Summary of the method: (§1)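 Guinea pig ileum LMMP strips (male Hartley), 20-mL baths, 1 g tension, oxygenated Krebs bicarbonate buffer, 37 °C. Tissue first challenged with 67 mM KCl to set maximal contraction. Test compound added to the bath; agonist activity taken as contraction height as a percentage of the maximal KCl contraction (A50).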

[4] = target: Delta-type opioid receptor (Homo sapiens, UniProt P41143); test: Inhibition of [35S]GTP-gamma-S binding to human delta opioid receptor expressed in CHO cells; assay type: functional, cell-based
Summary of the method: (§2)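 CHO-expressed receptor membranes (10 µg) in 50 mM HEPES pH 7.4 with EDTA, 5 mM MgCl2, 30 µM GDP, DTT, 100 mM NaCl, PMSF, BSA and 0.1 nM [35S]GTPγS. Test drug at various concentrations, duplicate or triplicate, 90 min at 30 °C. Nonspecific binding with 10 µM GTPγS.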

[5] = target: Mu-type opioid receptor (Rattus norvegicus) (UniProt P33535); test: Inhibition of [35S]GTP-gamma-S binding to rat mu opioid receptor expressed in CHO cells; assay type: functional, cell-based; summary of the method: as §2
[6] = target: T1, Cholecystokinin receptor (Homo sapiens); test: Agonist activity at CCK receptor of guinea pig ileum at 1 uM; assay type: functional, tissue-based; conditions: Cavia porcellus, target entry is the homologue from another species; summary of the method: as §1
[7] = target: T1, Cholecystokinin receptor (Homo sapiens); test: Antagonist activity at CCK receptor by inhibition of CCK8-induced muscle contraction in unstimulated GPI/LMMP at 1 uM; assay type: functional; conditions: Cavia porcellus, filed as partial agonist, target entry is the homologue from another species
[8] = Selectivity for human delta opioid receptor over rat mu opioid receptor

T1 sequence (P32238 whole entry, looked up): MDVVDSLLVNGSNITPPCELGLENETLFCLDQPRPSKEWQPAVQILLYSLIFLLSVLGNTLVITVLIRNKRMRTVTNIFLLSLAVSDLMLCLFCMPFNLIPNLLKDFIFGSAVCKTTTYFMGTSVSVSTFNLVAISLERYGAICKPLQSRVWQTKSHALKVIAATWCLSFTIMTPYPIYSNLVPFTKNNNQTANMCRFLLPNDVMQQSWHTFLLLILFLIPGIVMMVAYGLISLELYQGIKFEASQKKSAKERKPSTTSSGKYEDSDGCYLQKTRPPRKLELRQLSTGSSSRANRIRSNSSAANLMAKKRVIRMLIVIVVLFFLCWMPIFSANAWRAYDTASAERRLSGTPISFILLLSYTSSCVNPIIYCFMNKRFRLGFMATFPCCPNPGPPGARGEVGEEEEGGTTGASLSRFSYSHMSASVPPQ
T1 sequence (P32239 whole entry, looked up): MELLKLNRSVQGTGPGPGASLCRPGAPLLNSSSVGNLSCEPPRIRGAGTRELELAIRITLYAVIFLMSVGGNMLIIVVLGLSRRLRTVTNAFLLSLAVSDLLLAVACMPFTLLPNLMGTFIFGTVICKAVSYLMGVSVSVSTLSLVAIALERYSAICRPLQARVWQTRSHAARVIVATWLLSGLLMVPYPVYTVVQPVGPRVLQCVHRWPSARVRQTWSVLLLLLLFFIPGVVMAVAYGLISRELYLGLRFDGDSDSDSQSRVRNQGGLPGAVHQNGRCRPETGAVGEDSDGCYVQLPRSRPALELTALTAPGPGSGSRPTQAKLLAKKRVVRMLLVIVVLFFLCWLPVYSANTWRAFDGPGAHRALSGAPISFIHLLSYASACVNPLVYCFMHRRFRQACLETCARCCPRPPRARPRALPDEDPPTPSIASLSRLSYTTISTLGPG
Mu-type opioid receptor (Rattus norvegicus), sequence (P33535 whole entry): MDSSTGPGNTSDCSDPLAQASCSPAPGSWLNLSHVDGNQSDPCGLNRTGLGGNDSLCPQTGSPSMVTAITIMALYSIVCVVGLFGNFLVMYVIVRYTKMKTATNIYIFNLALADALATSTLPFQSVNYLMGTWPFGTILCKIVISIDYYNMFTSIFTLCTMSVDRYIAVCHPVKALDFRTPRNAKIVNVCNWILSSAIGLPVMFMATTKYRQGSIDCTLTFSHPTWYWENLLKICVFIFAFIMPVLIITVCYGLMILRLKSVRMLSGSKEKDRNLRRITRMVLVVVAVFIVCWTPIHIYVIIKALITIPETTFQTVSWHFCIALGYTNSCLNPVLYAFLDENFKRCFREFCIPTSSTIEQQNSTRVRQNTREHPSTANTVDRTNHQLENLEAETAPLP
Delta-type opioid receptor (Homo sapiens, UniProt P41143), sequence (P41143 whole entry): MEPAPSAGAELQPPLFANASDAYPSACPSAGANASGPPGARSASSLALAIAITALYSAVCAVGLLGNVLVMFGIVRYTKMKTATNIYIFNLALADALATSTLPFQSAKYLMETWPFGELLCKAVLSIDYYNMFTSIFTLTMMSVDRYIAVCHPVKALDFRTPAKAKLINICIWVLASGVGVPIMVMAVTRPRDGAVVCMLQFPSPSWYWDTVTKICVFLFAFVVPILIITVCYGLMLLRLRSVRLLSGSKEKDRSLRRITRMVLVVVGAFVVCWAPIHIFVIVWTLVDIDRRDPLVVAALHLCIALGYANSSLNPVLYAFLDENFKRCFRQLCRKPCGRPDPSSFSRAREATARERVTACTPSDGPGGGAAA
Mu-type opioid receptor, sequence (P97266 whole entry): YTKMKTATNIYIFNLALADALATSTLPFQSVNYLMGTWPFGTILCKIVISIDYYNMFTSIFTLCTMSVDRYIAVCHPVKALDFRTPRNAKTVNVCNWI
Delta-type opioid receptor (Mus musculus, UniProt P32300), sequence (P32300 whole entry): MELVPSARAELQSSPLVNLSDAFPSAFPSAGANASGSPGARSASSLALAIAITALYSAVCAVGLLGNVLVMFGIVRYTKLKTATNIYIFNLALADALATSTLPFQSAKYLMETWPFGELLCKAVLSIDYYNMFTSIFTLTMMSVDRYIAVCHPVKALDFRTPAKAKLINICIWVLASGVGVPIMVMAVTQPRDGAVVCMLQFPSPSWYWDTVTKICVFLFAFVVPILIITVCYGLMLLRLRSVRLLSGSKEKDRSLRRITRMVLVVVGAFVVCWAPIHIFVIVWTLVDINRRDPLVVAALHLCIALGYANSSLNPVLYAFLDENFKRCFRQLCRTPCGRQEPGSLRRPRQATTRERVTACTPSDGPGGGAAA

CCCC[C@@H](C(=O)N[C@@H](CC(=O)O)C(=O)N[C@@H](Cc1ccccc1)C(N)=O)N(C)C(=O)[C@H](Cc1c[nH]c2ccccc12)NC(=O)CNC(=O)[C@@H](Cc1ccccc1)NC(=O)[C@H](Cc1ccc(O)cc1)NC(=O)[C@@H](N)CC(=O)O
pIC50 [1]: 7.54 | pIC50 (Mu-type opioid receptor): 6.66 | Ke [2]: 66 nM | Activity [3]: 0%

CCCC[C@@H](C(=O)N[C@H](Cc1cn(C(=O)OC(C)(C)C)c2ccccc12)C(=O)O)N(C)C(=O)[C@H](CC(=O)O)NC(=O)[C@H](Cc1ccccc1)NN[C@@H](Cc1ccccc1)C(=O)NCC(=O)N[C@H](C)C(=O)N[C@@H](Cc1ccc(O)cc1)C(=O)O
Emax [4]: 120% | Emax [5]: 130% | Activity [6]: 5% | Ke [7]: Partial agonist

CCCC[C@H](NC(=O)[C@H](CC(=O)O)NC(=O)[C@H](Cc1ccccc1)NN[C@@H](Cc1ccccc1)C(=O)NCC(=O)N[C@H](C)C(=O)N[C@@H](Cc1ccc(O)cc1)C(=O)O)C(=O)N[C@H](Cc1cn(C(=O)OC23CC4CC(CC(C4)C2)C3)c2ccccc12)C(=O)O
Emax [4]: 25% | Emax [5]: 103% | Activity [6]: 0% | Ke [2]: 44 nM | Selectivity ratio [8]: 430
